Data as given in ChEMBL document CHEMBL3272172, “Inhibition of the activity of the luteinizing hormone-releasing hormone (LH-RH) by analogues with variations at positions 2, 3, and 6 and the carboxyl terminus” (J Med Chem, 1977).
Square brackets hold non-standard residues; d marks the D form. Peptide text beside a SMILES is read from it. pGlu = O=C1CC[C@@H](C(=O)O)N1

Legend:
[1] = target: T1, Gonadotropin-releasing hormone receptor (Rattus norvegicus) (UniProt P30969); experiment: Antagonist activity at LH-RH receptor in Sprague-Dawley rat pituitary gland assessed as change in LH-RH-induced follicle-stimulating hormone release at 100 ug/ml preincubated for 2 hrs followed by LH-RH addition at 5th and 6th hr 5 mins post drug addition and measured every hour for 4 hrs by RIA
T1 sequence (whole entry): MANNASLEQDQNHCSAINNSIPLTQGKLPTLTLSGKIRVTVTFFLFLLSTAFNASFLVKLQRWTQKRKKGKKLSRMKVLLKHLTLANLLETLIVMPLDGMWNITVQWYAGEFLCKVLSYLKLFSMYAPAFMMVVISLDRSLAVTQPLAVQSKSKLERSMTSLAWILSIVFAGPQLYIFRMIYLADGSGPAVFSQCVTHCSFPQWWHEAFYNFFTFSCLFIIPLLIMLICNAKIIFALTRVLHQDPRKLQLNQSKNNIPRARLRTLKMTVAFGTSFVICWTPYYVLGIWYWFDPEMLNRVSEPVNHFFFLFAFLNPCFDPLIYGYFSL
In short: (§1)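 Two pituitaries from 20-day-old female rats were incubated in 1 mL lactated Ringer's at 37 °C with shaking for 6 h, with medium replaced hourly. Analogue was added in hours 3–6. LH-RH at 0.3 ng/mL was added in hours 5–6, 5 min after the analogue. LH and FSH were measured by RIA against the LER-1240-2 or FSH standard and reported as Δ ng/mL ± SEM with p values.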

[2] = target: T1, Gonadotropin-releasing hormone receptor (Rattus norvegicus); experiment: Agonist activity at LH-RH receptor in Sprague-Dawley rat pituitary gland assessed as change in luteinizing hormone release at 100 ug/ml incubated for 4 hrs measured every hour for 4 hrs by RIA
In short: (§2)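 Two pituitaries from 20-day-old female rats per beaker, in 1 mL lactated Ringer's at 37 °C with shaking, 6 h total. Medium was replaced hourly. After two preincubation hours the analogue was present alone in hours 3–6 (peptide in µg/mL of medium). LH and FSH were measured by RIA as ng of LH-LER-1240-2 or FSH standard, given as Δ ± SEM with p values.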

[3] = target: T1, Gonadotropin-releasing hormone receptor (Rattus norvegicus); experiment: Antagonist activity at LH-RH receptor in Sprague-Dawley rat pituitary gland assessed as change in LH-RH-induced luteinizing hormone release at 100 ug/ml preincubated for 2 hrs followed by LH-RH addition at 5th and 6th hr 5 mins post drug addition and measured every hour for 4 hrs by RIA; in short: as §1
[4] = target: T1, Gonadotropin-releasing hormone receptor (Rattus norvegicus); experiment: Agonist activity at LH-RH receptor in Sprague-Dawley rat pituitary gland assessed as change in follicle-stimulating hormone release at 100 ug/ml incubated for 4 hrs measured every hour for 4 hrs by RIA; in short: as §2
[5] = target: T1, Gonadotropin-releasing hormone receptor (Rattus norvegicus); experiment: Antagonist activity at LH-RH receptor in Sprague-Dawley rat pituitary gland assessed as change in LH-RH-induced luteinizing hormone release at 10 ug/ml preincubated for 2 hrs followed by LH-RH addition at 5th and 6th hr 5 mins post drug addition and measured every hour for 4 hrs by RIA; in short: as §1
[6] = target: T1, Gonadotropin-releasing hormone receptor (Rattus norvegicus); experiment: Antagonist activity at LH-RH receptor in Sprague-Dawley rat pituitary gland assessed as change in LH-RH-induced follicle-stimulating hormone release at 10 ug/ml preincubated for 2 hrs followed by LH-RH addition at 5th and 6th hr 5 mins post drug addition and measured every hour for 4 hrs by RIA; in short: as §1
[7] = target: T1, Gonadotropin-releasing hormone receptor (Rattus norvegicus); experiment: Antagonist activity at LH-RH receptor in Sprague-Dawley rat pituitary gland assessed as change in LH-RH-induced follicle-stimulating hormone release at 1 ug/ml preincubated for 2 hrs followed by LH-RH addition at 5th and 6th hr 5 mins post drug addition and measured every hour for 4 hrs by RIA; in short: as §1
[8] = target: T1, Gonadotropin-releasing hormone receptor (Rattus norvegicus); experiment: Antagonist activity at LH-RH receptor in Sprague-Dawley rat pituitary gland assessed as change in LH-RH-induced luteinizing hormone release at 1 ug/ml preincubated for 2 hrs followed by LH-RH addition at 5th and 6th hr 5 mins post drug addition and measured every hour for 4 hrs by RIA; in short: as §1

Compound | Activity [1] [ng/mL] | Activity [2] [ng/mL] | Activity [3] [ng/mL] | Activity [4] [ng/mL] | Activity [5] [ng/mL] | Activity [6] [ng/mL] | Activity [7] [ng/mL] | Activity [8] [ng/mL]
CC(C)C[C@H](NC(=O)CNC(=O)[C@H](Cc1ccc(O)cc1)NC(=O)[C@H](CO)NC(=O)[C@H](CC(N)=O)NC(=O)[C@H](CC(C)C)NC(=O)[C@@H]1CCC(=O)N1)C(=O)N[C@@H](CCCNC(=N)N)C(=O)N1CCC[C@H]1C(=O)NCC(N)=O ([pGlu]LNSYGLRPG-NH2) | 2300 | 18 | 185 | -1270 |  |  |  | 
CC(C)C[C@H](NC(=O)CNC(=O)[C@H](Cc1ccc(O)cc1)NC(=O)[C@H](CO)NC(=O)[C@H](CC(C)C)NC(=O)[C@@H](NC(=O)[C@@H]1CCC(=O)N1)[C@@H](C)O)C(=O)N[C@@H](CCCNC(=N)N)C(=O)N1CCC[C@H]1C(=O)NCC(N)=O ([pGlu]TLSYGLRPG-NH2) | 3230 | 14 | 180 | 699 | 180 | 3080 |  | 
CC(C)C[C@H](NC(=O)CNC(=O)[C@H](Cc1ccc(O)cc1)NC(=O)[C@H](CO)NC(=O)[C@H](CO)NC(=O)[C@H](CC(C)C)NC(=O)[C@@H]1CCC(=O)N1)C(=O)N[C@@H](CCCNC(=N)N)C(=O)N1CCC[C@H]1C(=O)NCC(N)=O ([pGlu]LSSYGLRPG-NH2) |  | -7 | 90 | -367 | 88 | 6540 |  | 
CC(C)C[C@H](NC(=O)[C@@H]1CCC(=O)N1)C(=O)N[C@@H](C)C(=O)N[C@@H](CO)C(=O)N[C@@H](Cc1ccc(O)cc1)C(=O)N[C@H](C)C(=O)N[C@@H](CC(C)C)C(=O)N[C@@H](CCCNC(=N)N)C(=O)N1CCC[C@H]1C(=O)NCC(N)=O | 5850 | 13 | 115 | -351 | 149 | 8150 | 7020 | 230

The next lines start with the values.

Activity [1] [ng/mL] | Activity [2] [ng/mL] | Activity [3] [ng/mL] | Activity [4] [ng/mL] | Activity [5] [ng/mL] | Activity [6] [ng/mL] | Activity [7] [ng/mL] | Activity [8] [ng/mL] | Compound
1910 | 42 | 49 | 1020 |  |  |  |  | CCNC(=O)[C@@H]1CCCN1C(=O)[C@H](CCCNC(=N)N)NC(=O)[C@H](CC(C)C)NC(=O)[C@@H](C)NC(=O)[C@H](Cc1ccc(O)cc1)NC(=O)[C@H](CO)NC(=O)[C@H](C)NC(=O)[C@@H](NC(=O)[C@@H]1CCC(=O)N1)[C@@H](C)CC
1780 | -3 | 62 | 184 | 56 | 2970 | 2610 | 157 | CCNC(=O)[C@@H]1CCCN1C(=O)[C@H](CCCNC(=N)N)NC(=O)[C@H](CC(C)C)NC(=O)[C@@H](C)NC(=O)[C@H](Cc1ccc(O)cc1)NC(=O)[C@H](CO)NC(=O)[C@H](C)NC(=O)[C@H](CC)NC(=O)[C@@H]1CCC(=O)N1
